Laboratory results: publication PMC3034256 (Chemistry & biology, 2011)

System: macrophage progenitor cells expressing MIEG3, wild-type SHP2, or SHP2/E76K
Experiment: GM-CSF induced ERK1/2 activation in macrophage progenitors
Format: cell-based
Conditions: 2 µM for 2 hours, GM-CSF 50 ng/mL for 60 minutes
Procedure, shortened: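 Bone marrow low-density mononuclear cells were transduced (empty vector, wild-type SHP2 or SHP2/E76K), EGFP-sorted and grown 5 days in M-CSF 100 ng/mL to give macrophage progenitors. These were serum- and growth factor-starved 16 h, pretreated 2 h with DMSO or 2 µM test compound, then left unstimulated or given GM-CSF 50 ng/mL for 60 min. Extracts were immunoblotted for phospho-ERK1/2 and total ERK1/2.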

## C=C/C(=C/C(=O)C[C@H](C)C[C@@H](C)CC[C@H](O)[C@H](C)C(=O)C[C@@H](O)[C@H](C)[C@@H](C)OC(=O)C[C@@H](O)C1=C(C)C(=O)OC1=O)CC [TTN, tautomycetin]
  effect on ERK1/2 hyperactivation in SHP2/E76K-expressing cells: effectively inhibited
  effect on GM-CSF induced ERK1/2 activation: abrogated
